The text below walks through data of the RNAGym collection of RNA variant scans (doi:10.1038/s41586-018-0170-7).

The chains are these.
B1: tRNA (parent)
chain: GUUCCGUUGGCGUAAUGGUAACGCGUCUCCCUCCUAAGGAGAAGACUGCGGGUUCGAGUCCCGUACGGAACG

In this series the parent is B1. The series is described as follows: yeast fitness, log relative to wild type (ln ratio); higher = fitter; tRNA-Arg(CCU), competitive growth, 37 C, 1 M NaCl. In outline:
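Fitness is the natural log of a genotype's generation count divided by that of the wild type. A combinatorial library of tRNA-Arg(CCU) variants sat on a HIS3 centromeric plasmid in BY4742 lacking the chromosomal gene, from two independent transformations. Pools grew 4 generations in SC-HIS at 30 °C, then ~6.5 generations (~26.5 h) in SC-HIS 1M NaCl at 37 °C, with three outputs per input. Generations came from OD-scaled log2 output/input frequency, inverse-variance weighted across replicates, with variants counted by 125 bp paired-end Illumina sequencing.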
AUUCCUUUGGCGUAAUGGUAACGCGUCUCCCUCCUAAGGAGAAGACUGCGGGUUCGAGUCCCGUACGGGUCG: the “yeast fitness (ln)” value was -0.131.
Consider AUUCCUUUGGCGUAAUGGUAACGCGUCUCCCUCCUAAGGAGACGAUUGCGGGUUCGAGUCCCGUACGGAAUG, for which the “yeast fitness (ln)” value was -0.174.
Consider AUUCCUUUGGCGUAAUGGUAACGCGUCUCCCUCCUAAGGAGAAGACUGCGGGUUCGAGUCCCGUACGGAUCG, for which the “yeast fitness (ln)” value is -0.156.
In the case of AUUCCUUUGGCGUAAUGGUAACGCGUCUCCCUCCUAAGGAGAAGACUGCGGGUUCGAGUCCCGUACGGAGCG, the “yeast fitness (ln)” value was -0.192.
With AUUCCUUUGGCGUAAUGGUAACGCGUCUCCCUCCUAAGGAGACGACUGCGGGUUCGAGUCCCGUAAGGAUUG the figure was -0.386.
With AUUCCUUUGGCGUAAUGGUAACGCGUCUCCCUCCUAAGGAGACGACUGCGGGUUCGAGUCCCGUAAGGGAUG the figure was -0.863; with AUUCCUUUGGCGUAAUGGUAACGCGUCUCCCUCCUAAGGAGACGAUUGCGGGUUCGAGUCCCGUAUGGGUUG, -0.429; with AUUCCUUUGGCGUAAUGGUAACGCGUCUCCCUCCUAAGGAGACGAUUGCGGGUUCGAGUCCCGUAUGGGGUG, -0.333.
Turning to AUUCCUUUGGCGUAAUGGUAACGCGUCUCCCUCCUAAGGAGACGAUUGCGGGUUCGAGUCCCGUAAGGAGCG, the “yeast fitness (ln)” value is -0.17.
For the variant AUUCCUUUGGCGUAAUGGUAACGCGUCUCCCUCCUAAGGAGACGAUUGCGGGUUCGAGUCCCGUAAGGAUCG, the “yeast fitness (ln)” value is -0.242.
On to AUUCCUUUGGCGUAAUGGUAACGCGUCUCCCUCCUAAGGAGACGAUUGCGGGUUCGAGUCCCGUAAGGAUUG, for which the “yeast fitness (ln)” value is -0.334.
Under AUUCCUUUGGCGUAAUGGUAACGCGUCUCCCUCCUAAGGAGACGACUGCGGGUUCGAGUCCCGUAUGGGUCG stands -0.452; under AUUCCUUUGGCGUAAUGGUAACGCGUCUCCCUCCUAAGGAGACGACUGCGGGUUCGAGUCCCGUAUGGGGCG, -0.469.
With AUUCCUUUGGCGUAAUGGUAACGCGUCUCCCUCCUAAGGAGACGAUUGCGGGUUCGAGUCCCGUAUGGAGCG the figure was -0.261; with AUUCCUUUGGCGUAAUGGUAACGCGUCUCCCUCCUAAGGAGACGAUUGCGGGUUCGAGUCCCGUAUGGAUCG, -0.259.
With AUUCCUUUGGCGUAAUGGUAACGCGUUUCCCUCCUAAGGAGACGACUGCGGGUUCGAGUCCCGUACGGAGCG the figure was -0.439; with AUUCCUUUGGCGUAAUGGUAACGCGUUUCCCUCCUAAGGAGACGACUGCGGGUUCGAGUCCCGUACGGAUCG, -0.331.
As to AUUCCUUUGGCGUAAUGGUAACGCGUUUCCCUCCUAAGGAGACGACUGCGGGUUCGAGUCCCGUACGGGAUG, the “yeast fitness (ln)” value is -0.557.
Turning to AUUCCUUUGGCGUAAUGGUAACGCGUCUCCCUCCUAAGGAGAAGACUGCGGGUUCGAGUCCCGUACGGGAUG, the “yeast fitness (ln)” value is -0.186.
For the variant AUUCCUUUGGCGUAAUGGUAACGCGUCUCCCUCCUAAGGAGACGACUGCGGGUUCGAGUCCCGUAAGGGUUG, the “yeast fitness (ln)” value is -0.344.
Under AUUCCUUUGGCGUAAUGGUAACGCGUCUCCCUCCUAAGGAGACGACUGCGGGUUCGAGUCCCGUAUGGAGCG stands -0.339; under AUUCCUUUGGCGUAAUGGUAACGCGUCUCCCUCCUAAGGAGACGACUGCGGGUUCGAGUCCCGUAUGGAUCG, -0.212; under AUUCCUUUGGCGUAAUGGUAACGCGUUUCCCUCCUAAGGAGACGACUGCGGGUUCGAGUCCCGUACGGAACG, -0.258.
AUUCCUUUGGCGUAAUGGUAACGCGUCUCCCUCCUAAGGAGACGAUUGCGGGUUCGAGUCCCGUAUGGAGUG: the “yeast fitness (ln)” value was -0.278.
With AUUCCUUUGGCGUAAUGGUAACGCGUUUCCCUCCUAAGGAGACGAUUGCGGGUUCGAGUCCCGUACGGAGUG the figure was -0.321; with AUUCCUUUGGCGUAAUGGUAACGCGUCUCCCUCCUAAGGAGACGAUUGCGGGUUCGAGUCCCGUAAGGAGUG, -0.237; with AUUCCUUUGGCGUAAUGGUAACGCGUCUCCCUCCUAAGGAGACGACUGCGGGUUCGAGUCCCGUAUGGGGUG, -0.371.
With AUUCCUUUGGCGUAAUGGUAACGCGUUUCCCUCCUAAGGAGACGACUGCGGGUUCGAGUCCCGUACGGGUUG the figure was -0.58; with AUUCCUUUGGCGUAAUGGUAACGCGUCUCCCUCCUAAGGAGACGACUGCGGGUUCGAGUCCCGUAAGGAGCG, -0.135.
With AUUCCUUUGGCGUAAUGGUAACGCGUCUCCCUCCUAAGGAGACGACUGCGGGUUCGAGUCCCGUAAGGAUCG the figure was -0.411; with AUUCCUUUGGCGUAAUGGUAACGCGUCUCCCUCCUAAGGAGACGACUGCGGGUUCGAGUCCCGUAUGGGAUG, -0.587; with AUUCCUUUGGCGUAAUGGUAACGCGUUUCCCUCCUAAGGAGACGAUUGCGGGUUCGAGUCCCGUACGGAUCG, -0.346.
Turning to AUUCCUUUGGCGUAAUGGUAACGCGUUUCCCUCCUAAGGAGACGAUUGCGGGUUCGAGUCCCGUACGGAGCG, the “yeast fitness (ln)” value is -0.385.
For AUUCCUUUGGCGUAAUGGUAACGCGUCUCCCUCCUAAGGAGAAGACUGCGGGUUCGAGUCCCGUACGGGGUG, the “yeast fitness (ln)” value was -0.247.
With AUUCCUUUGGCGUAAUGGUAACGCGUCUCCCUCCUAAGGAGACGAUUGCGGGUUCGAGUCCCGUAUGGAAUG the figure was -0.275; with AUUCCUUUGGCGUAAUGGUAACGCGUUUCCCUCCUAAGGAGACGAUUGCGGGUUCGAGUCCCGUACGGGUCG, -0.347; with AUUCCUUUGGCGUAAUGGUAACGCGUUUCCCUCCUAAGGAGACGAUUGCGGGUUCGAGUCCCGUACGGGGCG, -0.346.
On to AUUCCUUUGGCGUAAUGGUAACGCGUCUCCCUCCUAAGGAGAAGACUGCGGGUUCGAGUCCCGUACGGAUUG, for which the “yeast fitness (ln)” value is -0.213.
